From ChEMBL document CHEMBL1122593, “Phosphorus-nitrogen compounds. 24. Phosphoramide mustard carrier derivatives” (1984)
Where “and” joins values, the source holds several entries; their conditions need not be identical. Equal values may be shown once.

Experiments:
L1210 [1] = test: Antitumor activity against L1210 lymphoid leukemia and treated mean survival time per control mean survival time was determined at 500 mg/kg; type: functional, Mus musculus
Procedure, shortened: (§1)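 Mice bearing L1210 lymphoid leukaemia, tested by NCI contractors. Compound given as a single injection 1 day after tumour cell inoculation. T/C% = (treated/control) × 100.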

L1210 [2] = test: Antitumor activity against L1210 lymphoid leukemia and treated mean survival time per control mean survival time was determined at 300 mg/kg; type: functional, Mus musculus; procedure, shortened: as §1
Mus musculus = test: Antitumor activity against CD8F1 mammary tumor and treated mean survival time per control mean survival time was determined at 300 mg/kg; type: functional
Procedure, shortened: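 Mice bearing CD8F1 mammary tumour, tested by NCI contractors. Compound given as a single injection starting 20 days after tumour cell inoculation. T/C% = (treated/control) × 100.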

P388 = test: Antitumor activity against P388 Lymphocytic leukemia and treated mean survival time per control mean survival time was determined at 200 mg/kg; type: functional, Mus musculus
Procedure, shortened: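 Mice bearing P388 lymphocytic leukaemia, tested by NCI contractors. Compound given as five consecutive injections beginning 1 day after tumour cell inoculation. T/C% = (treated/control) × 100.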

[3] = Antitumor activity against Lewis lung carcinomia and treated mean survival time per control mean survival time was determined at 400 mg/kg; type: functional, Mus musculus
Procedure, shortened: (§2)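 Mice bearing Lewis lung carcinoma, tested by NCI contractors. Compound given as nine consecutive injections beginning 1 day after tumour cell inoculation. T/C% = (treated/control) × 100.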

[4] = Antitumor activity against Lewis lung carcinomia and treated mean survival time per control mean survival time was determined at 50 mg/kg; type: functional, Mus musculus; procedure, shortened: as §2

`CC/C(=C(/CC)c1ccc(OP(=O)(Cl)N(CCCl)CCCl)cc1)c1ccc(OP(=O)(Cl)N(CCCl)CCCl)cc1` (centres undefined) gave a T/C (L1210 [1]) of 100%.

With `CC/C(=C(/CC)c1ccc(OP(N)(=O)N(CCCl)CCCl)cc1)c1ccc(OP(N)(=O)N(CCCl)CCCl)cc1` (centres undefined) the T/C (L1210 [2]) was 113%, the T/C (Mus musculus) was 39% and the T/C (P388; 200 mg/kg) was 100% and 104%.

Work on `NP(=O)(Oc1cccc2c(OP(N)(=O)N(CCCl)CCCl)cccc12)N(CCCl)CCCl` (centres undefined) yielded a T/C (L1210 [1]) of 95%.

`NP(=O)(Oc1c2occc2cc2ccc(=O)oc12)N(CCCl)CCCl` (centres undefined) gave a T/C (P388) of 114%.

In the case of `CC(C)N1C[C@@H](COc2cccc3ccccc23)O[P@@]1(=O)N(CCCl)CCCl` (racemic), the T/C (L1210 [1]; 500 mg/kg) is reported as 130% and 110% and 90%.

For `CC(C)N1C[C@H](COc2cccc3ccccc23)O[P@@]1(=O)N(CCCl)CCCl` (racemic), the T/C [3] was 90% and the T/C [4] was 95%.
